One data set deals with Protein smoothened (Mus musculus, UniProt P56726). Put plainly: Inhibition of Smo-mediated Hh signalling pathway in mouse Shh Light2 cells by Gli-luciferase reporter gene assay. It counts as cell-based. Put shortly: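 Light II cells (NIH-3T3 stably carrying a Gli-responsive firefly luciferase reporter plus a Renilla luciferase vector), seeded in 96-well plates and treated. Firefly/Renilla activity in the lysates read by dual luciferase assay on a luminometer. IC50 is the mean ± SD of three separate experiments.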
For orientation: In a reporter assay the amount or activity of a reporter protein is the signal.

The next data set has as its system HEK293. Put plainly: Inhibition of TNF-alpha stimulated NFkappaB transactivation in HEK293 cells at 20 uM measured after 24 hrs by dual luciferase reporter gene assay. It counts as cell-based. Conditions: Homo sapiens. An outline of the steps: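 HEK293 cells stimulated with TNF-α and treated for 24 h, then lysed for dual luciferase reporter analysis of NF-κB activity. Mean ± SD.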

The nature of data set [1]: Cytotoxicity against human KB cells. The class given is toxicity, cell-based.
Data set [2] addresses Voltage-gated inwardly rectifying potassium channel KCNH2 (Homo sapiens, UniProt Q12809). Briefly: Inhibition of human ERG.
Data set [3] addresses Protein smoothened (Homo sapiens) (UniProt Q99835). Briefly: Antagonist activity at wild-type Smo (unknown origin) expressed in mouse Shh Light2 cells assessed as suppression of Gli-mRNA expression measured after 36 hrs by dual luciferase reporter gene assay. The class given is cell-based. The settings on record: in the assay text read “Gli-luciferase activity” for “Gli-mRNA expression”. Put shortly:
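Light II cells transfected with wild-type Smo plasmid to drive Gli-luciferase, exposed to compound for 36 h, then harvested for dual luciferase reporter assay. Mean ± SD.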

A further data set relates to Medulloblastoma cell. Briefly: Antiproliferative activity against mouse medulloblastoma cells isolated from Ptch+/- p53-/- mouse measured after 72 hrs by MTS assay. The class given is functional. Put shortly: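 Medulloblastoma cells from Ptch+/-;p53-/- allografts in nude mice, minced and collagenase-digested, grown in Neurobasal A with B-27, EGF 20 ng/ml, bFGF 20 ng/ml, nonessential amino acids and N-acetyl cysteine 60 µg/ml. Seeded in 96-well plates, treated 72 h, viability read by MTS; mean ± SD.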
A general note: Formazan colour is commonly taken as a measure of viable cells.

Data set [4] deals with Protein smoothened (Homo sapiens) (UniProt Q99835). The settings on record: HEK293, 5 uM.
The target is the same in data set [5]. Conditions: HEK293, 5 uM. The source holds these as a separate data set.
In the next data set the test system is LS174T. Put plainly: Inhibition of PGE2-stimulated TCF/LEF transactivation in human LS174T cells at 20 uM measured after 6 hrs by dual luciferase reporter gene assay. The class given is cell-based. Put shortly:
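LS174T cells stimulated with PGE2 and treated for 6 h, then lysed for dual luciferase reporter analysis of TCF/LEF activity. Mean ± SD.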

Data set [6] is described as follows: Cytotoxicity against mouse L1210 cells by MTT assay. The class given is functional, cell-based.

The record followed here is ChEMBL document CHEMBL3864137, “Design, Synthesis, and Pharmacological Evaluation of 2-(2,5-Dimethyl-5,6,7,8-tetrahydroquinolin-8-yl)-N-aryl Propanamides as Novel Smoothened (Smo) Antagonists” (J Med Chem, 2016).

Structures are written as SMILES. pIC50: −log10 of the molar value. Calls of active or inactive are those of the source. No cut-off for these calls is given here. A value given as a limit tells only on which side of the number the result lay.

Broadly, the pIC50 is the IC50 on a negative log10 scale, so that one unit is a factor of ten. A higher pIC50 goes with a low IC50.

Sequence of Protein smoothened (P56726 whole entry): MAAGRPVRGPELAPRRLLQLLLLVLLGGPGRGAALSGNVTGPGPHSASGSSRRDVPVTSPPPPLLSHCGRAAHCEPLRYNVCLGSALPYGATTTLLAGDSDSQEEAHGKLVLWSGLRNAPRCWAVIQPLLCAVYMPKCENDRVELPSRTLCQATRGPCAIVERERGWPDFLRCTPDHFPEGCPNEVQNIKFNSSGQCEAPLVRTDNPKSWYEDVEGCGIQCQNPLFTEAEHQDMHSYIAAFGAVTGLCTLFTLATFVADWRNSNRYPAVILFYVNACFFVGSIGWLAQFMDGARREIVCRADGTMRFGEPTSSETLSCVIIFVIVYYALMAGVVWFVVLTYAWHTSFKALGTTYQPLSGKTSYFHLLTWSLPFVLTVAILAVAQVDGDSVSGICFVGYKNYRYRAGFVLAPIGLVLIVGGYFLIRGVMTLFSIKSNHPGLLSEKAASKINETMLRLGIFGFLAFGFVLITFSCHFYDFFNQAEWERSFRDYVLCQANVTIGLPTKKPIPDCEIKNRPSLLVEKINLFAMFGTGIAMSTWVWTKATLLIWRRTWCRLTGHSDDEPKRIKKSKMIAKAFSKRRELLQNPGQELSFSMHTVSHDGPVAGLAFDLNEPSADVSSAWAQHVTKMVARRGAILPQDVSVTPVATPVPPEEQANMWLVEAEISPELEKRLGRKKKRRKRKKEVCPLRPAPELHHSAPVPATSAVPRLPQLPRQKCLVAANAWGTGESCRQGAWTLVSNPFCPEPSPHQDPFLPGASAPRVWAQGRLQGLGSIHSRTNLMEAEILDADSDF
Sequence of Protein smoothened (Homo sapiens) (Q99835 whole entry): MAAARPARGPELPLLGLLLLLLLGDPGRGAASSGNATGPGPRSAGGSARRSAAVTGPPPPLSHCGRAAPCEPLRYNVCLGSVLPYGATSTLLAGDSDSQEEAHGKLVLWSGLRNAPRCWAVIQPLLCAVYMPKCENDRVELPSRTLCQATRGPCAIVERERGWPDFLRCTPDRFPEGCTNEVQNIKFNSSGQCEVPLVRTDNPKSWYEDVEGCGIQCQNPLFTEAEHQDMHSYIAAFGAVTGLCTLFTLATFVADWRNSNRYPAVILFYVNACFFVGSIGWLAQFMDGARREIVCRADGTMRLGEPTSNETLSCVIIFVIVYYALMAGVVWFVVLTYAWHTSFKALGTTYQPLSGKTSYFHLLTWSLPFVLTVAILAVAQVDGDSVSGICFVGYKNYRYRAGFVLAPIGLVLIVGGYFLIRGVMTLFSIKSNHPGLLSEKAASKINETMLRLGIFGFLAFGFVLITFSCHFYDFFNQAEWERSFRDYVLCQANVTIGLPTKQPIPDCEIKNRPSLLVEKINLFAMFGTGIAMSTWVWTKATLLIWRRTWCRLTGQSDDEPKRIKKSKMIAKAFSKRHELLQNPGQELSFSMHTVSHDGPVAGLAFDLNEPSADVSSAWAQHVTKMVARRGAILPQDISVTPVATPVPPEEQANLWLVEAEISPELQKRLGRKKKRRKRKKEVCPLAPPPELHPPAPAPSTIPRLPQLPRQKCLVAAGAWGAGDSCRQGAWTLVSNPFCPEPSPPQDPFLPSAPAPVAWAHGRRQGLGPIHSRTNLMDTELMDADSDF
Sequence of Voltage-gated inwardly rectifying potassium channel KCNH2 (Q12809 whole entry): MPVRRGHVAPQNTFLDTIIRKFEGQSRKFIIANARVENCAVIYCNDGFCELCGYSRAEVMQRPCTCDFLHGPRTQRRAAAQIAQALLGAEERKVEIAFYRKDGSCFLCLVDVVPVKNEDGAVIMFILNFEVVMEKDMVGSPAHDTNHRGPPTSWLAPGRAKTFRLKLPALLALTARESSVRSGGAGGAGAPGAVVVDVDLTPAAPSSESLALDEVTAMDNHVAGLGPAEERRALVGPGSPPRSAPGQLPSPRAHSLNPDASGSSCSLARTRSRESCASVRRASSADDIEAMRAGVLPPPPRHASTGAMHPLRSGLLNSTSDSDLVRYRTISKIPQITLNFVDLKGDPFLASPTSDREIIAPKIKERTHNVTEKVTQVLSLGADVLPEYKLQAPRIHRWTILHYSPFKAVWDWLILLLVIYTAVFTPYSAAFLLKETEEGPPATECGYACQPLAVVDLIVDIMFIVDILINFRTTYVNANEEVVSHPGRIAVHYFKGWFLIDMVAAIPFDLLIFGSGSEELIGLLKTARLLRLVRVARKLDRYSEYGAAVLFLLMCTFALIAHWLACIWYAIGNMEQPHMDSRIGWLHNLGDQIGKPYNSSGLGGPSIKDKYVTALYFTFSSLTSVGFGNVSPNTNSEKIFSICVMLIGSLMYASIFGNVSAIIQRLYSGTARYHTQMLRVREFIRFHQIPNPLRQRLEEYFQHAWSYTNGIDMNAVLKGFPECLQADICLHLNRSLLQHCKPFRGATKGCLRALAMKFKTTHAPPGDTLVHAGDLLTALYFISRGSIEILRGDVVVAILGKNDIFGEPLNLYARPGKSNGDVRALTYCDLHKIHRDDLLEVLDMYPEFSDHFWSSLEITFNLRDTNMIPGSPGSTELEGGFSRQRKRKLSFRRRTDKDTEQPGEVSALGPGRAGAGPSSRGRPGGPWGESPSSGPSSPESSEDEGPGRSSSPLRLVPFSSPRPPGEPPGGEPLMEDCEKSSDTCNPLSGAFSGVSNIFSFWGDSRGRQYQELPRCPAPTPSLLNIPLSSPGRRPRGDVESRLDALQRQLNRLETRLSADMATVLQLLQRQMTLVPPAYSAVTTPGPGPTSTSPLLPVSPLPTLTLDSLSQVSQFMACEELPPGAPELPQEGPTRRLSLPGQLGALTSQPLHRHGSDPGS

`Cc1nc2c(s1)C[C@@H]1[C@H](C2)[C@H]([C@@H](C)C(=O)Nc2ccc(Cl)c(-c3ccccn3)c2)CC[C@H]1C` showed a pIC50 against Protein smoothened of less than 6.00. In the case of `Cc1ccc(S(=O)(=O)/C=C/C#N)cc1`, the inhibition result in the data set with HEK293 is “Active”. With `Cc1ccc2c(n1)[C@H]([C@@H](C)C(=O)Nc1ccc(Cl)c(-c3nnc(-c4ccnn4C)s3)c1)CC[C@H]2C`, the pIC50 against Protein smoothened was 6.58. Consider `C[C@@H]1CC[C@@H]([C@@H](C)C(=O)Nc2ccc(Cl)c(-c3ccccn3)c2)c2nc(CN3CCOCC3)ccc21`, for which the figures for the pIC50 (in [1]; in [2]; against Protein smoothened) were less than 4.70, 5.48 and 6.81, respectively.

As to `CS(=O)(=O)c1ccc(C(=O)Nc2ccc(Cl)c(-c3ccccn3)c2)c(Cl)c1`, the inhibition result in [3] is “Dose-dependent effect”. In addition, in the data set with Medulloblastoma cell, the Activity result was “Dose-dependent effect”. Take `Cc1ccc2c(n1)[C@H]([C@@H](C)C(=O)Nc1ccc(Cl)c(-c3ccccn3)c1)CC[C@H]2C`: the pIC50 in data set [1] is 4.82; in [2], less than 4.82; against Protein smoothened it was 6.67. `COC(=O)[C@H](C)c1ccc(C)c2ccc(C(=O)Nc3ccc(Cl)c(-c4ccccn4)c3)nc12` gave a pIC50 at Protein smoothened of 6.57.

On to `C[C@H]1[C@@H](CC(=O)Nc2ccc(Cl)c(-c3ccccn3)c2)O[C@@H]2O[C@@]3(C)CC[C@H]4[C@H](C)CC[C@@H]1[C@@]24O3`, for which the pIC50 at Protein smoothened was 6.74. This pIC50 and that of the molecule before are within 0.2 log units of each other. For `C[C@H]1[C@@H](CC(=O)Nc2ccc(Cl)c(-c3ccccn3)c2)O[C@@H]2O[C@@]3(C)CC[C@H]4[C@H](C)CC[C@@H]1[C@@]24OO3`, the pIC50 in [1] was 5.18; in data set [2] it was less than 4.82; at Protein smoothened, 6.62.

`C[C@@H]1CC[C@@H]([C@@H](C)C(=O)Nc2ccc(Cl)c(-c3ccccn3)c2)[C@H]2CC(=O)CC[C@H]21` had a pIC50 on Protein smoothened of 6.54. As to `Cc1ccc2c(n1)[C@H]([C@@H](C)C(=O)Nc1ccc(Cl)c(-c3nc4ccc(OC(F)(F)F)cc4n3C)c1)CC[C@H]2C`, the pIC50 on Protein smoothened was 7.28. The molecule `Cc1ccc2c(n1)[C@H]([C@@H](C)C(=O)Nc1ccc(Cl)c(-c3nnc(-c4ccnn4C)o3)c1)CC[C@H]2C` showed a pIC50 against Protein smoothened of 6.23.

`Cc1ccc2c(n1)[C@H]([C@@H](C)C(=O)Nc1ccc(Cl)c(-c3nc4ccccc4o3)c1)CC[C@H]2C`: at Protein smoothened, the pIC50 is 6.61. On Protein smoothened, `C[C@@H]1CC[C@@H]([C@@H](C)C(=O)Nc2ccc(Cl)c(-c3ccccn3)c2)[C@H]2CC(O)CC[C@H]21` (stereo partly drawn) had a pIC50 of less than 6.00. For `CC1=C2C[C@H]3[C@@H](CC=C4C[C@@H](O)CC[C@@]43C)[C@@H]2CC[C@]12O[C@@H]1C[C@H](C)CN[C@H]1[C@H]2C`, the inhibition result in [4] and in data set [5] was “Active” throughout.

Regarding `C[C@@H]1CC[C@@H]([C@@H](C)C(=O)Nc2ccc(Cl)c(-c3ccccn3)c2)[C@H]2CC(=O)C=C[C@H]21`, the pIC50 against Protein smoothened is less than 6.00. In turn, `Cc1ccc2c(n1)[C@H]([C@@H](C)C(=O)Nc1ccc(Cl)c(-c3ccc(N4C[C@@H](C)O[C@@H](C)C4)cn3)c1)CC[C@H]2C` gave a pIC50 on Protein smoothened of less than 6.00. As to `C[C@@H]1CC[C@@H]([C@@H](C)C(=O)Nc2ccc(Cl)c(-c3ccccn3)c2)[C@H]2Cc3c(cnn3-c3ccccc3)C[C@H]21`, the pIC50 against Protein smoothened was 6.49. Molecule `Cc1ccc2c(n1)[C@H]([C@@H](C)C(=O)Nc1ccc(Cl)c(-c3nc4ccccc4[nH]3)c1)CC[C@H]2C` gave a pIC50 on Protein smoothened of 7.34. `Cc1ccc2c(n1)[C@H]([C@@H](C)C(=O)Nc1cccc(-c3ccc(OC(F)(F)F)cc3)c1C)CC[C@H]2C` gave a pIC50 on Protein smoothened of 6.00. On Protein smoothened, `C[C@@H]1CC[C@@H]([C@@H](C)C(=O)Nc2ccc(Cl)c(-c3ccccn3)c2)C2=CC(=O)CC[C@H]21` gave a pIC50 of less than 6.00. `Cc1ccc2c(n1)[C@H]([C@@H](C)C(=O)Nc1ccc(Cl)c(-c3noc(C)n3)c1)CC[C@H]2C` gave a pIC50 on Protein smoothened of less than 6.00. Take `CC(=O)Nc1nc2c(s1)C[C@@H]1[C@H](C2)[C@H]([C@@H](C)C(=O)Nc2ccc(Cl)c(-c3ccccn3)c2)CC[C@H]1C`: the pIC50 against Protein smoothened is less than 6.00.

For `C[C@@H]1CC[C@@H]([C@@H](C)C(=O)Nc2ccc(Cl)c(-c3ccccn3)c2)[C@H]2Cc3c(c4ccccc4n3C)C[C@H]21`, the pIC50 on Protein smoothened was 6.32.

Regarding `Cc1ccc2c(n1)[C@H]([C@@H](C)C(=O)Nc1ccc(Cl)c(-c3nc4ccccc4s3)c1)CC[C@H]2C`, the pIC50 at Protein smoothened was 6.55. This pIC50 is 0.23 log units higher than that of the molecule before. `Cc1ccc2c(n1)[C@H]([C@@H](C)C(=O)Nc1ccc(Cl)c(-c3nc4cc(OC(F)(F)F)ccc4n3C)c1)CC[C@H]2C` had a pIC50 on Protein smoothened of 7.07. For the molecule `Cc1ccc2c(n1)[C@H]([C@@H](C)C(=O)Nc1ccc(Cl)c(-c3nc(C4CC4)no3)c1)CC[C@H]2C`, the pIC50 at Protein smoothened is 6.66. In turn, `C[C@@H]1CC[C@@H]2[C@]34OO[C@](C)(CC[C@@H]13)OC4O[C@]2(C)C(=O)Nc1ccc(Cl)c(-c2ccccn2)c1` (stereo partly drawn) showed a pIC50 on Protein smoothened of 6.74. Turning to `O=S(=O)(NCCNC/C=C/c1ccc(Br)cc1)c1cccc2cnccc12`, the inhibition result in the data set on LS174T is “Active”. For `C[C@H]1[C@@H](O[C@@H](C#N)c2ccc(Br)cc2)O[C@@H]2O[C@@]3(C)CC[C@H]4[C@H](C)CC[C@@H]1[C@@]24OO3`, in data set [6], the pIC50 was 8.00.
